Screens deposited in PubChem BioAssay by Broad Institute.
Most compounds without a hit are left out; they make up all but 2.4% or so of the library.
LGR2 antag = Drosophila LGR2 receptor signaling inhibition; HEK293 LGR2, CRE-luciferase, bursicon-stimulated, 4 h; inhibition, % at 9.99 µM; actives 0.35% (n = 380,000); AID 720647;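 active = drop in luminescence signal, shown as inhibition above about 50% in the replicate tests, limit read from the data, passing the limit was not always enough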;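 note: agonist challenge used bursicon conditioned medium at about half maximal strength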
EWS-Fli inh = blocks EWS/Fli oncoprotein-driven transcription; A673 NR0B1-luciferase reporter, viability-normalised; inhibition, % at 12.6 µM; actives 0.67% (n = 350,000); AID 651661;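 active = mean inhibition of at least 50% after viability correction, with every replicate also passing that limit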;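 note: firefly luciferase signal divided by Alamar Blue viability fluorescence both relative to DMSO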
rRNA inh HTS = inhibitors of bacterial rRNA selective over humanized ribosomes; E. coli WT GFP vs humanized-ribosome RFP mutants, fluorescence, 24 h; stronger effect = lower value; DMSO median 0, no signal -100; GFP signal change (wild-type ribosome), % (test concentration not listed); actives 1.6% (n = 350,000);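 active = significant combined selectivity score with lowered wild-type GFP, culture density cut under 30%, mutant RFP and density less affected; inactive = any of these conditions unmet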
E-sel inducer = induces E-selectin expression in human endothelial cells | P16581 | activation, % at 7.58 µM | HUVEC E-selectin immunofluorescence imaging; normalized: neutral wells 0, TNF-alpha wells 100 | actives 0.37% (n = 260,000) | AID 686992;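 active = mean E-selectin-positive cell signal at least 10% of the positive control, reached in at least 60% of replicates, without over 20% cell loss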
Target sequence (P16581 whole entry, looked up): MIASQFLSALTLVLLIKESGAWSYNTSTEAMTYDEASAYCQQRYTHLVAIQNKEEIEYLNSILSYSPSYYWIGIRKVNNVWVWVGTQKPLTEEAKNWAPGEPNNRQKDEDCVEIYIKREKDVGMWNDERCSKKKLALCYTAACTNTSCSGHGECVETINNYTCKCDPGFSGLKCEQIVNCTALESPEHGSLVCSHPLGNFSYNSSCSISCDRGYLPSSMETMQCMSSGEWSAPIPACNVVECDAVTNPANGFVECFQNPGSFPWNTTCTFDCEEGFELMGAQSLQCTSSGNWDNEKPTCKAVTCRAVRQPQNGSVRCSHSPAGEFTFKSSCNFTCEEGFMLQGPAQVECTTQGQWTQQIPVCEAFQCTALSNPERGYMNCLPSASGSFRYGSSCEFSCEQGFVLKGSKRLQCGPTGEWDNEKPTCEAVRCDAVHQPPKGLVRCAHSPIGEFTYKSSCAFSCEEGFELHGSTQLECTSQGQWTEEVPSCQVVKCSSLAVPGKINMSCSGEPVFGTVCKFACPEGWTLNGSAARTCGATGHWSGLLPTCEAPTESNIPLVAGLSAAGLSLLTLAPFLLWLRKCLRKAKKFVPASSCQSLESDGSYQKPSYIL
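Assay system: HUVEC primary endothelial cells. Input: 3,000 HUVEC seeded per well. Doses: one compound dose added by pin transfer. Read-out basis: % PE-positive cells. Benchmarks: TNF-alpha high, DMSO low. Detection: immunofluorescence imaging. Buffer or medium: EGM-2, gelatin.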
* hit, by the source's call.

Screening Cc1nc([N+](=O)[O-])c(Br)n1CC(=O)c1cccc([N+](=O)[O-])c1 returned LGR2 antag 12.8, EWS-Fli inh 21.7 and rRNA inh HTS -39.1*.
Screening COc1cccc(N2CCN(c3ccc(S(=O)(=O)N4CCN(C)CC4)cc3[N+](=O)[O-])CC2)c1 returned LGR2 antag 0.0, EWS-Fli inh 11.1, rRNA inh HTS -23.0* and E-sel inducer 0.3.
COC(=O)C[C@H]1CC[C@H]2[C@@H](COc3ccc(NS(=O)(=O)c4cccc(F)c4)cc3C(=O)N2C)O1 was read as LGR2 antag -3.6, EWS-Fli inh -3.3, rRNA inh HTS 2.6 and E-sel inducer 0.0.
`COc1cc(/C=N/Nc2ncnc3sc4c(c23)CCC4)ccc1O` gave LGR2 antag -25.5, EWS-Fli inh 21.5, rRNA inh HTS -20.0* and E-sel inducer -0.2.
For Cc1cc(C)n(CC(O)CN(c2ccccc2)S(=O)(=O)c2ccccc2)n1 (stereo unspecified) the results were LGR2 antag 4.4.
Cc1ccc(S(=O)(=O)NCCNc2ccc([N+](=O)[O-])cc2)cc1 was read as LGR2 antag 16.1, rRNA inh HTS -27.2* and E-sel inducer 0.4.
O=C1CCC(=O)N1CNc1cccnc1 was read as E-sel inducer -1.6.
For COc1ccccc1CCNC(=O)/C(=C/c1cccnc1)NC(=O)c1ccccc1 the results were LGR2 antag -9.2, EWS-Fli inh 1.9, rRNA inh HTS -1.7 and E-sel inducer 52.1*.
O=C(NNC(=S)NC(=O)c1ccccc1[N+](=O)[O-])c1ccccc1O was read as LGR2 antag -17.9, EWS-Fli inh 10.1 and rRNA inh HTS -36.0.
Cc1cnnn1-c1cccc([N+](=O)[O-])c1 was read as EWS-Fli inh 3.5 and rRNA inh HTS 9.8.
For Cc1noc(C)c1S(=O)(=O)Nc1ccc2c(c1)C(=O)N([C@H](C)CO)C[C@@H](C)[C@H](CN(C)Cc1ccc3c(c1)OCO3)O2 the results were LGR2 antag -6.0, EWS-Fli inh -3.8, rRNA inh HTS -1.6 and E-sel inducer 26.1*.
CN(C)c1ccc(/C=C2\SC(=O)N(CCc3nnc(N)s3)C2=O)cc1 was read as LGR2 antag 89.2*, EWS-Fli inh 82.3* and rRNA inh HTS -10.1.
C=CCNC(=O)[C@@H]1[C@H]2C(=O)O[C@H](c3ccccc3)[C@H](c3ccccc3)N2[C@H](c2ccccc2OCCO)[C@@]12C(=O)N(C(=O)OCCOC)c1ccc(C#CCC(C(=O)OC)C(=O)OC)cc12 was read as EWS-Fli inh 58.5*.
`C[C@H](CO)N1C[C@H](C)[C@@H](CN(C)Cc2ccc(C(=O)Nc3ccccc3N)cc2)Oc2ccc(NC(=O)Cn3cnnn3)cc2CC1=O` gave LGR2 antag -8.6, EWS-Fli inh 8.5, rRNA inh HTS 1.7 and E-sel inducer -2.7.
For CCN(c1ccccc1)S(=O)(=O)c1ccc(OC)c(OC)c1 the results were LGR2 antag -2.6, EWS-Fli inh -13.1 and rRNA inh HTS -17.9*.
`Cc1cccc(CN2CCN(C3CN(Cc4cn(Cc5ccc(Cl)cc5)nn4)S(=O)(=O)C3)CC2)c1` (stereo unspecified) gave LGR2 antag -6.8, EWS-Fli inh 3.4, rRNA inh HTS -25.5* and E-sel inducer 3.6.
For C[C@H]1CN([C@@H](C)CO)C(=O)Cc2cc(NC(=O)c3ccncc3)ccc2O[C@H]1CN(C)Cc1ccc(C(F)(F)F)cc1 the results were LGR2 antag -9.0, EWS-Fli inh -0.6, rRNA inh HTS -4.4 and E-sel inducer -0.1.
For CC(OC(=O)c1cc(S(=O)(=O)Nc2ccc(F)cc2)ccc1Cl)C(=O)Nc1ccc2c(c1)OCCO2 (stereo unspecified) the results were LGR2 antag 14.3.
O=C(COc1cc2oc(=O)c3c(c2cc1Cl)CCC3)NCC1CCC(C(=O)O)CC1 (stereo unspecified) was read as LGR2 antag 7.9, rRNA inh HTS 6.9 and E-sel inducer 0.4.
Screening COc1ccc(/C(N)=N/OC(=O)c2ccco2)cc1 returned LGR2 antag 69.0*, EWS-Fli inh 31.0 and rRNA inh HTS -14.5.
Screening COc1ccc([N+](=O)[O-])c(S(=O)(=O)c2ccc(Cl)cc2)n1 returned LGR2 antag 96.9*, EWS-Fli inh 20.1, rRNA inh HTS 8.0 and E-sel inducer -0.1.
For Cc1ccc(S(=O)(=O)Nc2ccc3ccccc3c2)cc1 the results were LGR2 antag -4.8, EWS-Fli inh 9.6, rRNA inh HTS -60.0 and E-sel inducer -0.2.
CC1(C)CC[C@]2(C(=O)n3ccnc3)CC[C@]3(C)[C@H](C(=O)C=C4[C@@]5(C)C=C(C#N)C(=O)C(C)(C)[C@@H]5CC[C@]43C)[C@@H]2C1 was read as LGR2 antag 8.5, EWS-Fli inh 75.7*, rRNA inh HTS 0.8 and E-sel inducer -0.3.
COc1ccc(NC(=O)/C(Cl)=C(/Cl)S(=O)Cc2ccc(Cl)cc2)cn1 (stereo unspecified) was read as LGR2 antag 101.4*, EWS-Fli inh 73.7* and rRNA inh HTS -27.0.
